According to ChEMBL document CHEMBL3785031, “Discovery of small-molecule nonpeptide antagonists of nociceptin/orphanin FQ receptor: The studies of design, synthesis, and structure-activity relationships for (4-arylpiperidine substituted-methyl)-[bicyclic (hetero)cycloalkanobenzene] derivatives” (Eur J Med Chem, 2016):

Columns and labels:
[1] = molecular target: T1, Nociceptin receptor (Homo sapiens, UniProt P41146); test: Displacement of [3H]N/OFQ from human NOP receptor expressed in HEK293 cells after 45 mins by scintillation proximity assay; format: cell-based
Method in brief: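 HEK-293 membranes bearing recombinant hNOP receptor (8.3 μg) were incubated at 25 °C for 45 min with 0.4 nM [3H]N/OFQ and WGA-SPA beads. Buffer was 50 mM HEPES, pH 7.4, with 10 mM MgCl2 and 1 mM EDTA. Six concentrations, 10⁻¹¹–10⁻⁵ M, were run in duplicate; NSB with 1 μM N/OFQ. IC50 by nonlinear regression; Ki = IC50/(1+[L]/KD), KD 0.135 nM.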

[2] = molecular target: Mu-type opioid receptor (Homo sapiens, UniProt P35372); test: Displacement of [3H]DAMGO from human mu opioid receptor expressed in CHOK1 cells after 45 mins by scintillation proximity assay; format: cell-based, CHO-K1
[3] = test system: HEK293; test: Selectivity ratio of Ki for human mu opioid receptor expressed in CHOK1 cells to Ki for human NOP receptor expressed in HEK293 cells; format: cell-based
[4] = molecular target: T1, Nociceptin receptor; test: Antagonist activity at human NOP receptor expressed in HEK293 cells assessed as inhibition of N/OFQ-induced [35S]GTPgammaS binding after 1.5 hrs by scintillation proximity assay; format: functional, cell-based
Method in brief: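 Membranes from HEK-293 cells expressing hNOP receptor were incubated 1.5 h at 25 °C with 10 nM N/OFQ, 400 pM [35S]GTPγS, 5 μM GDP and WGA-SPA beads. Buffer was 20 mM HEPES, 100 mM NaCl, 5 mM MgCl2 and 1 mM EDTA, pH 7.4. Six compound concentrations from 0.1 nM to 10 μM were run in duplicate. Basal binding was measured without ligands; NSB with 10 μM unlabeled GTPγS. Read by scintillation counting; IC50 derived.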

[5] = Half life in human liver microsomes at 1 uM by HPLC-MS/MS analysis; format: ADME
Method in brief: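 Substrate at 1.0 μM was incubated at 37 °C in pooled human liver microsomes (1.0 mg/mL protein) with 3.3 mM MgCl2, 0.1 M NaKHPO4 (pH 7.4) and an NADPH-regenerating system.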

[6] = molecular target: Voltage-gated inwardly rectifying potassium channel KCNH2 (Homo sapiens, UniProt Q12809); test: Displacement of [3H]dofetilide from human ERG channel expressed in HEK293 cells after 60 mins by liquid scintillation counting method; format: cell-based
[7] = molecular target: hERG (KCNH2) (Homo sapiens, UniProt Q12809); test: Displacement of [3H]dofetilide from human ERG channel expressed in HEK293 cells at 1 uM after 60 mins by liquid scintillation counting method; format: cell-based; settings: HEK293 cells that express hERG, probe [3H]dofetilide
Sequence of hERG (KCNH2) (Q12809 whole entry): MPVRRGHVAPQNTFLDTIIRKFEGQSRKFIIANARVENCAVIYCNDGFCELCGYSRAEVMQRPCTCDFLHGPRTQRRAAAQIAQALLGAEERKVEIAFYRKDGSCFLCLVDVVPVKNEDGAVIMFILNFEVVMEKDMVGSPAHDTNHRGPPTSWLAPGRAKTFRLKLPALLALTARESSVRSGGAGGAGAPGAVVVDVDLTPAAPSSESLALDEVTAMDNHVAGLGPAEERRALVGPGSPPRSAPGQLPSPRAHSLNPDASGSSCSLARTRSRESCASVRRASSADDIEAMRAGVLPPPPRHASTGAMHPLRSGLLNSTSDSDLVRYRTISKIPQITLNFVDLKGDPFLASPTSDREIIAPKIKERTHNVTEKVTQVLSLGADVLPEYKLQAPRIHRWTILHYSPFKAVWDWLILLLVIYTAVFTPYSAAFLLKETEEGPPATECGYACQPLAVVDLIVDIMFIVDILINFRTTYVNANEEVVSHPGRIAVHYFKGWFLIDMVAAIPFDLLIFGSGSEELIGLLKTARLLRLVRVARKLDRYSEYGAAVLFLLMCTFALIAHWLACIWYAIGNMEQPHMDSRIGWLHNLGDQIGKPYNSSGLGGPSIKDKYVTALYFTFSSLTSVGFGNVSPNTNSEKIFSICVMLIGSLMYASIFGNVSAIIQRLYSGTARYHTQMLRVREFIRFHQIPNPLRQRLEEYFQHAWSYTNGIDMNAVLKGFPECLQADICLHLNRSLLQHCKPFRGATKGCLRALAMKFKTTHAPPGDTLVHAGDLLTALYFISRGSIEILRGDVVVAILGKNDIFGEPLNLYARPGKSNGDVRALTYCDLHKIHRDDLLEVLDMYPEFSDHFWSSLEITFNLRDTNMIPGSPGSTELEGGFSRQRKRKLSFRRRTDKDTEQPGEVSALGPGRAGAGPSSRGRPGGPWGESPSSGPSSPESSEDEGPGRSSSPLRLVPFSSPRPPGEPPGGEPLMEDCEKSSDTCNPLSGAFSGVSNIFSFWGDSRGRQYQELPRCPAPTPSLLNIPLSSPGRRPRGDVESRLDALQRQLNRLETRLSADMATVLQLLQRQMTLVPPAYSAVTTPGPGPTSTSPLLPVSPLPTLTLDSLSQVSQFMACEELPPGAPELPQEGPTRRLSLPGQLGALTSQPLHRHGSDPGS

Sequence of Mu-type opioid receptor (P35372 whole entry): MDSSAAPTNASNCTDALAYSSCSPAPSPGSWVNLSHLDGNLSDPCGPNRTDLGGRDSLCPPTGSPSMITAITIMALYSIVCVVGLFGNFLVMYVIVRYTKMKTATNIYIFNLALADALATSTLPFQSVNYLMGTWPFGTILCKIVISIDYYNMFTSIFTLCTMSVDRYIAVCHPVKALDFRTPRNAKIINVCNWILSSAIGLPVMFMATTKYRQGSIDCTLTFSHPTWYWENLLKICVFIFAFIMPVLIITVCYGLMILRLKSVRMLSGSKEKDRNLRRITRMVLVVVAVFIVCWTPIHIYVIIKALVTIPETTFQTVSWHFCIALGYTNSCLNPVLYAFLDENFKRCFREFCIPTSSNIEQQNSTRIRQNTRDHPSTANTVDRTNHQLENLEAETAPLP
Sequence of Voltage-gated inwardly rectifying potassium channel KCNH2 (Q12809 whole entry): as the sequence (Q12809 whole entry) above
T1 sequence (P41146 whole entry): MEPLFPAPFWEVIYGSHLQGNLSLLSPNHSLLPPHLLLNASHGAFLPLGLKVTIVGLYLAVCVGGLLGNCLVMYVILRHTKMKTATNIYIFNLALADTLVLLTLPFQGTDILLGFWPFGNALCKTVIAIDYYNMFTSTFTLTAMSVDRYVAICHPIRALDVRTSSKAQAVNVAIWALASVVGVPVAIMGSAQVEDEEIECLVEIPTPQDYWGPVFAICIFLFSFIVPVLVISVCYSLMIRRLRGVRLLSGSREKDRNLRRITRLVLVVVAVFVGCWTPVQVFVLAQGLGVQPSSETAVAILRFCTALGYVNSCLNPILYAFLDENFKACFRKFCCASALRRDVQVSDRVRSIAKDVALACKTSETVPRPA

Cc1cc(F)ccc1C1CCN(CC2Cc3ccccc3CN2)CC1 (stereo not drawn)
Ki [1]: 3.56 nM
Ki [2]: 342 nM
Ratio Ki [3]: 96.1
IC50 [4]: 58.8 nM
half-life at 1 µM [5]: 6.9 min
IC50 [6]: 200 nM

Oc1ccc(Cl)c2c1CNC(CN1CCC3(CCc4ccccc43)CC1)C2 (stereo not drawn)
Ki [1]: 2.2 nM
Ki [2]: 68.8 nM
IC50 [4]: 21.3 nM
half-life at 1 µM [5]: 15.3 min

Oc1ccc(Br)c2c1CNC(CN1CCC3(CCc4ccccc43)CC1)C2 (stereo not drawn)
Ki [1]: 1.74 nM
Ki [2]: 139 nM
IC50 [4]: 35.1 nM
half-life at 1 µM [5]: 9.6 min

c1ccc2c(c1)CNC(CN1CCC3(CCc4ccccc43)CC1)C2 (stereo not drawn)
Ki [1]: 8.5 nM
Ki [2]: 225 nM
Ratio Ki [3]: 26.5
IC50 [4]: 248 nM
half-life at 1 µM [5]: 6.6 min
IC50 [6]: > 1500 nM

c1ccc2c(c1)CC(CN1CCC3(CCc4ccccc43)CC1)CO2 (stereo not drawn)
Ki [1]: 5.65 nM
Ki [2]: 49.1 nM
Ratio Ki [3]: 8.69
IC50 [4]: 122 nM
half-life at 1 µM [5]: 3.1 min
IC50 [6]: 1500 nM

CC(=O)N1Cc2ccccc2CC1CN1CCC2(CCc3ccccc32)CC1 (stereo not drawn)
Ki [1]: 29.8 nM
Ki [2]: 74.4 nM
Ratio Ki [3]: 2.5
IC50 [6]: 500 nM

c1ccc2c(c1)CCC(CN1CCC3(CCc4ccccc43)CC1)C2 (stereo not drawn)
Ki [1]: 5.55 nM
Ki [2]: 289 nM
Ratio Ki [3]: 52.1
IC50 [4]: 683 nM
inhibition at 1 h, 1 µM [7]: 71%

O=C(C1Cc2ccccc2CN1)N1CCC2(CCc3ccccc32)CC1 (stereo not drawn)
Ki [1]: > 250 nM
Ki [2]: > 450 nM

Oc1cccc2c1CNC(CN1CCC3(CCc4ccccc43)CC1)C2 (stereo not drawn)
Ki [1]: 2.4 nM
Ki [2]: 288 nM
Ratio Ki [3]: 120
IC50 [4]: 53.9 nM
half-life at 1 µM [5]: 12.2 min
IC50 [6]: 940 nM

CN1C(=O)c2ccccc2CC1CN1CCC2(CCc3ccccc32)CC1 (stereo not drawn)
Ki [1]: > 250 nM
Ki [2]: 231 nM
Ratio Ki [3]: < 0.924
IC50 [6]: 6960 nM

Cc1cc(F)ccc1C1CCN(CC2Cc3c(Cl)ccc(O)c3CN2)CC1 (stereo not drawn)
Ki [1]: 3.03 nM
Ki [2]: > 450 nM
Ratio Ki [3]: > 143
IC50 [4]: 28.7 nM
half-life at 1 µM [5]: 21.6 min
IC50 [6]: 970 nM

CN1Cc2ccccc2CC1CN1CCC2(CCc3ccccc32)CC1 (stereo not drawn)
Ki [1]: 18.9 nM
Ki [2]: 58.2 nM
Ratio Ki [3]: 3.08

NC(=O)N1Cc2ccccc2CC1CN1CCC2(CCc3ccccc32)CC1 (stereo not drawn)
Ki [1]: 18.1 nM
Ki [2]: 108 nM
Ratio Ki [3]: 5.97

Oc1ccc2c(c1)CC(CN1CCC3(CCc4ccccc43)CC1)NC2 (stereo not drawn)
Ki [1]: 10.2 nM
Ki [2]: 392 nM
IC50 [4]: 227 nM
half-life at 1 µM [5]: 18 min
